Experimental data reported in the array DNA melting data of Ke et al. (doi:10.1101/2024.01.08.574731).

Columns and labels:
[1] = folding enthalpy; higher = less favourable; fluorescence melt of hairpins on a sequencing array, two-state fit; conditions: sodium 0.088 M
Summary of the method: (§1)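 Melting temperature and folding enthalpy were derived from bootstrapped two-state fits. The fitted temperatures were raised by 9.35 °C to agree with UV melts, and four replicates were combined by inverse variance. The underlying data were Cy3 fluorescence images of library hairpins, with annealed Cy3 and quencher oligos, on a sequenced MiSeq flow cell in 50 mM Na-HEPES pH 8.0, 25 mM NaCl, taken in 2.5 °C steps up to 60 °C, normalised to pre-quench Cy3 and to control constructs.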

[2] = melting temperature; fluorescence melt of hairpins on a sequencing array, two-state fit, raised by 9.35 °C to match UV melts; conditions: sodium 0.088 M
Summary of the method: as §1

Sequence	folding enthalpy [1]	Tm [2]
GCATGTGGAAACACATAC (.(((((....))))).)	-14.9 kcal/mol	38.6 °C
GTGCTCTCGAAAGAGCAC (((..(((....))))))	-40.3 kcal/mol	62.6 °C
GGTCTGCCGAAAGGCACC (((..(((....))))))	-6.75 kcal/mol	28.8 °C
GATCCGTAGCGGATC ((((((...))))))	-35.6 kcal/mol	56 °C
GGAAGTCGAAAGACCTCC (((.(((....))).)))	-27.1 kcal/mol	43.3 °C
GTACCACGAAAGTGTAC (((.(((....))))))	-22 kcal/mol	42.3 °C
GTTATTGGAAACAATAAC (((((((....)))))))	-35 kcal/mol	49.7 °C
GCTGACGGAAACACCAGC ((((..(....)..))))	-13.1 kcal/mol	33.3 °C
GCGGACGAAAGTCACCGC ((((((....)))..)))	-29.5 kcal/mol	51.5 °C
GCAAAGGGAAACCTTTAC (.(((((....))))).)	-15.8 kcal/mol	28 °C
GATCTACAAGTAGATC ((((((....))))))	-34.2 kcal/mol	48.2 °C
GCTTAAGGAAACTCAAGC ((((.((....)).))))	-17.8 kcal/mol	28.3 °C
GTTGACGGAAACATCAAC (((((.(....).)))))	-31.8 kcal/mol	37.2 °C
GGTAAGTCGAAAGACACC (((..(((....))))))	-17.9 kcal/mol	37.3 °C
GCGTCTAACGC ((((...))))	-20.6 kcal/mol	53.3 °C
GCCTGGGGAAACCCAGAC (.(((((....))))).)	-14.1 kcal/mol	44.5 °C
GAACCCGAAAGGGATTTC ((((((....)))..)))	-11.1 kcal/mol	29.5 °C
GCTGAGCGAAAGCCCGGC ((.(.((....)).).))	-20.1 kcal/mol	52.2 °C
GAGGGCGAAAGCCATCTC ((((((....)))..)))	-16.2 kcal/mol	65.6 °C
GTATTCGAAAGAATTAC ((((((....))).)))	-13 kcal/mol	31.4 °C
GCTCTCGAAAGAGCTAGC ((((((....)))..)))	-15.5 kcal/mol	50.3 °C
GTGCCCGGAAACGGGTGC (..((((....))))..)	-21.9 kcal/mol	53.9 °C
GCGTTCGAAAGAATACGC ((((((....)))..)))	-27.3 kcal/mol	47.5 °C

Sequence	folding enthalpy [1]	Tm [2]
GTCTTCGAAAGAAGTGAC ((((((....)))..)))	-13.3 kcal/mol	34 °C
GATTGGGAAACCAATC ((((((....))))))	-35 kcal/mol	52.3 °C
GATCACCCCTGTGATC ((((((....))))))	-47.6 kcal/mol	55.6 °C
GCAGAGCGAAAGCGTTGC (((..((....))..)))	-19.4 kcal/mol	62 °C
GAATAGACGAAAGTCTTC (((..(((....))))))	-11.8 kcal/mol	26.1 °C
GGCGCACCGAAAGGTGCC (((..(((....))))))	-6.69 kcal/mol	47.5 °C
GCTTTTCGAAAGAATAGC (((.(((....))).)))	-29.3 kcal/mol	44 °C
GACACCGAAAGGTATGTC ((((((....)))..)))	-19.6 kcal/mol	39.2 °C
GACAGGGGAAACCCTATC ((.((((....)))).))	-12.8 kcal/mol	28 °C
GACTGGCGAAAGCCCGTC (((.(((....))).)))	-18.9 kcal/mol	49.1 °C
GCATGGCGAAAGCCTGGC ((..(((....)))..))	-18.4 kcal/mol	53.4 °C
GCCGAGCGAAAGCTGAGC ((..(((....)))..))	-11.2 kcal/mol	51.2 °C
GCCGAGCGAAAGCCTGGC (((..((....))..)))	-17 kcal/mol	62.6 °C
GTAGTTGAAAAACTAC ((((((....))))))	-30.9 kcal/mol	48.9 °C
GGTCCCCGAAAGGGACC (((.(((....))))))	-30.6 kcal/mol	68.4 °C
GGTCCTGAAAAGGACC ((((((....))))))	-30.9 kcal/mol	68.2 °C
GCACATCGAAAGATCTGC (((.(((....))).)))	-28.3 kcal/mol	36 °C
GCGGGGGCCCGC ((((....))))	-38.8 kcal/mol	56 °C
GTCCCACGAAAGTGTGAC (((.(((....))).)))	-33 kcal/mol	50.4 °C
GTCACCGAAAGGTGCGAC ((((((....)))..)))	-13 kcal/mol	58.5 °C
GCCCGTCGAAAGACGGC (((.(((....))))))	-10.7 kcal/mol	63.6 °C
GGACAGGCGAAAGCCTCC (((..(((....))))))	-9.93 kcal/mol	31.1 °C
GACACGGGAAACTGTGTC (((((.(....).)))))	-42.2 kcal/mol	53.5 °C

Sequence	folding enthalpy [1]	Tm [2]
GCACTCGGAAACGGGTGC ((((.((....)).))))	-51.6 kcal/mol	59.5 °C
GGATCCGGAAACGGATTC (.(((((....))))).)	-15.7 kcal/mol	52 °C
GACCTTGGAAACGAGGTC (((((.(....).)))))	-38.9 kcal/mol	50.9 °C
GACTAAGGAAACTTAGTC (((((((....)))))))	-35.1 kcal/mol	52.5 °C
GCAGACGAAAGTCCTTGC ((((((....)))..)))	-12.3 kcal/mol	32.5 °C
GATCTGTCACAGATC ((((((...))))))	-36.2 kcal/mol	50.6 °C
GCAACCCGAAAGGGTGC (((.(((....))))))	-19.1 kcal/mol	64.1 °C
GATCCGTCTCCGGATC ((((((....))))))	-39.8 kcal/mol	58.4 °C
GATCGTGGGCACGATC ((((((....))))))	-40.1 kcal/mol	56.8 °C
GGGTTCGAAAGAACACCC ((((((....)))..)))	-11.8 kcal/mol	55.1 °C
GGGAACGAAAGTTGACCC ((((((....)))..)))	-20.9 kcal/mol	37.8 °C
GTACAGGGAAACTTGTGC (.(((.(....).))).)	-16 kcal/mol	27.9 °C
GCCACGCGAAAGCAAGGC (((..((....))..)))	-22.9 kcal/mol	57.2 °C
GATCTGTAGGCAGATC ((((((....))))))	-45 kcal/mol	51.9 °C
GATCCTCCTAAGGATC ((((((....))))))	-37.5 kcal/mol	53.4 °C
GTCTGCGAAAGCAGAGAC ((((((....)))..)))	-9.97 kcal/mol	51.4 °C
GTAAAACGAAAGTTTAC (((.(((....))))))	-17.4 kcal/mol	35.2 °C
GGCTCCGAAAGGAGCGCC ((((((....)))..)))	-6.52 kcal/mol	68.6 °C
GCCGCTCCGAAAGGAGGC (((..(((....))))))	-9.81 kcal/mol	55.4 °C
GGTTTCGAAAGAAATACC ((((((....)))..)))	-19.6 kcal/mol	32.7 °C
GATCCGTGTGCGGATC ((((((....))))))	-38.8 kcal/mol	66.7 °C
GATCAGCATCCTGATC ((((((....))))))	-32.5 kcal/mol	48 °C
GGTGCTGGAAACAGCATC (.(((((....))))).)	-30.3 kcal/mol	54.1 °C
